Source: ChEMBL document CHEMBL4270603, “Computer-aided drug discovery: Novel 3,9-disubstituted eudistomin U derivatives as potent antibacterial agents” (Eur J Med Chem, 2018)
≈ marks a conversion by molar mass, not a printed value. Calls of active or inactive are those of the source. The calls are words filed in the database; no cut-off is given here.

Columns and labels:
Ralstonia solanacearum [1] = test: Antibacterial activity against Ralstonia solanacearum CGMCC 1.12711 measured after 12 to 14 hrs; format: functional
Procedure, shortened: (§1)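 In vitro double dilution method, run alongside fosfomycin sodium, ciprofloxacin and propineb as positive controls.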

Staphylococcus aureus [2] = test: Antibacterial activity against methicillin-resistant Staphylococcus aureus ATCC 43300 measured after 12 to 14 hrs; format: functional; procedure, shortened: as §1
Staphylococcus aureus [3] = test: Antibacterial activity against Staphylococcus aureus CGMCC 1.8721 measured after 12 to 14 hrs; format: functional
Procedure, shortened: (§2)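 Twofold (double) dilution method for in vitro antibacterial activity, with fosfomycin sodium, ciprofloxacin and propineb as positive controls.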

Bacillus cereus [4] = test: Antibacterial activity against Bacillus cereus CGMCC 1.1846 measured after 12 to 14 hrs; format: functional; procedure, shortened: as §2
Bacillus cereus [5] = test: Potency index, ratio of ciprofloxacin MIC to test compound MIC for Bacillus cereus CGMCC 1.1846; format: functional
Ralstonia solanacearum [6] = test: Potency index, ratio of propineb MIC to test compound MIC for Ralstonia solanacearum CGMCC 1.12711; format: functional
Staphylococcus aureus [7] = test: Induction of morphological changes in Staphylococcus aureus assessed as appearance of irregular cell surface at 1.5625 micromol/l after 1 hr by scanning electron microscopic analysis; format: functional, organism-based
Procedure, shortened: (§3)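 Cell-surface morphology of compound-treated S. aureus was imaged by scanning electron microscopy and compared with an untreated blank group.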

Staphylococcus aureus [8] = test: Induction of morphological changes in Staphylococcus aureus assessed as appearance of rough cell surface at 1.5625 micromol/l after 1 hr by scanning electron microscopic analysis; format: functional, organism-based; procedure, shortened: as §3
Staphylococcus aureus [9] = test: Bactericidal activity against Staphylococcus aureus assessed as disruption of bacterial membrane at 1.5625 micromol/l after 1 hr by Hoechst/propidium iodide staining based fluorescence microscopic analysis; format: functional, organism-based
Procedure, shortened: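 S. aureus cells were incubated with compound for 1 h, then dual-stained with Hoechst and propidium iodide and imaged by fluorescence microscopy, with untreated cells as the control. Hoechst enters intact cells and gives blue fluorescence. PI gives red fluorescence only when the membrane is disrupted. Blue, red and merged channels were compared.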

Staphylococcus aureus [10] = test: Potency index, ratio of ciprofloxacin MIC to test compound MIC for methicillin-resistant Staphylococcus aureus ATCC 43300; format: functional
Staphylococcus aureus [11] = test: Induction of morphological changes in Staphylococcus aureus assessed as disruption of cell membrane at 0.5 MIC after 1 hr by transmission electron microscopic analysis; format: functional, organism-based; settings: 0.5 M
Procedure, shortened: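 S. aureus cells were exposed to compound for 1 h, then imaged by transmission electron microscopy for cell-membrane boundary integrity, with untreated cells as the comparison.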

Calf thymus DNA = test: Binding affinity to calf thymus DNA by isothermal titration calorimetric method; format: nucleic-acid assay, Bos taurus
Procedure, shortened: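 DNA was titrated with compound by isothermal titration calorimetry at 298 K. Heat flow was recorded over time, and thermodynamic constants were obtained by fitting to an independent binding model.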

| Structure (SMILES) | MIC (Ralstonia solanacearum [1]) [µM] | MIC (Staphylococcus aureus [2]) [µM] | MIC (Staphylococcus aureus [3]) [µM] | MIC (Bacillus cereus [4]) [µM] | other results |
| --- | --- | --- | --- | --- | --- |
| COC(=O)c1cc2c3ccccc3n(Cc3cccc(F)c3)c2c(-c2cn(C(C)=O)c3ccccc23)n1 | > 100 | > 100 | > 100 | > 100 | – |
| OCc1cc2c3ccccc3n(Cc3cccc(C(F)(F)F)c3)c2c(-c2c[nH]c3ccccc23)n1 | 3.12 (≈ 1.47 µg/mL) | 12.5 (≈ 5.89 µg/mL) | 3.12 (≈ 1.47 µg/mL) | 3.12 (≈ 1.47 µg/mL) | Ratio (Bacillus cereus [5]): 2 |
| OCc1cc2c3ccccc3n(Cc3ccc(Br)cc3)c2c(-c2c[nH]c3ccccc23)n1 | 1.56 (≈ 0.754 µg/mL) | 3.12 (≈ 1.51 µg/mL) | 3.12 (≈ 1.51 µg/mL) | 3.12 (≈ 1.51 µg/mL) | Ratio (Ralstonia solanacearum [6]): 16; Activity (Staphylococcus aureus [7]): Active; Activity (Staphylococcus aureus [8]): Active; Activity (Staphylococcus aureus [9]): Active; Ratio (Staphylococcus aureus [10]): 4; Activity (Staphylococcus aureus [11]): Active; Ratio (Bacillus cereus [5]): 2; Kd (Calf thymus DNA): 553 nM; Ka (Calf thymus DNA; Bos taurus): 1.81 ×10⁶ /M |
| Cc1ccc(Cn2c3ccccc3c3cc(CO)nc(-c4c[nH]c5ccccc45)c32)cc1 | 12.5 (≈ 5.22 µg/mL) | 25 (≈ 10.4 µg/mL) | 25 (≈ 10.4 µg/mL) | 25 (≈ 10.4 µg/mL) | – |
| OCc1cc2c3ccccc3n(Cc3ccc(Cl)cc3)c2c(-c2c[nH]c3ccccc23)n1 | 12.5 (≈ 5.47 µg/mL) | 50 (≈ 21.9 µg/mL) | 25 (≈ 10.9 µg/mL) | 12.5 (≈ 5.47 µg/mL) | – |
| COC(=O)c1cc2c3ccccc3n(Cc3ccccc3C)c2c(-c2cn(C(C)=O)c3ccccc23)n1 | > 100 | > 100 | > 100 | 100 (≈ 48.8 µg/mL) | – |
| COC(=O)c1cc2c3ccccc3n(Cc3cccc(Cl)c3)c2c(-c2cn(C(C)=O)c3ccccc23)n1 | > 100 | > 100 | > 100 | > 100 | – |
| Cc1cccc(Cn2c3ccccc3c3cc(CO)nc(-c4c[nH]c5ccccc45)c32)c1 | 3.12 (≈ 1.3 µg/mL) | 100 (≈ 41.8 µg/mL) | 3.12 (≈ 1.3 µg/mL) | 3.12 (≈ 1.3 µg/mL) | Ratio (Bacillus cereus [5]): 2 |
| OCc1cc2c3ccccc3n(Cc3cccc(F)c3)c2c(-c2c[nH]c3ccccc23)n1 | 50 (≈ 21.1 µg/mL) | > 100 | 25 (≈ 10.5 µg/mL) | 50 (≈ 21.1 µg/mL) | – |
| COC(=O)c1cc2c3ccccc3n(Cc3cccc(C(F)(F)F)c3)c2c(-c2cn(C(C)=O)c3ccccc23)n1 | > 100 | > 100 | > 100 | > 100 | – |
| COC(=O)c1cc2c3ccccc3n(Cc3ccc(C)cc3)c2c(-c2cn(C(C)=O)c3ccccc23)n1 | > 100 | > 100 | > 100 | > 100 | – |
| OCc1cc2c3ccccc3n(Cc3ccccc3Br)c2c(-c2c[nH]c3ccccc23)n1 | 50 (≈ 24.1 µg/mL) | > 100 | 12.5 (≈ 6.03 µg/mL) | 25 (≈ 12.1 µg/mL) | – |
| Cc1ccccc1Cn1c2ccccc2c2cc(CO)nc(-c3c[nH]c4ccccc34)c21 | 12.5 (≈ 5.22 µg/mL) | > 100 | 25 (≈ 10.4 µg/mL) | 50 (≈ 20.9 µg/mL) | – |
| OCc1cc2c3ccccc3n(Cc3ccc(F)cc3)c2c(-c2c[nH]c3ccccc23)n1 | 6.25 (≈ 2.63 µg/mL) | 3.12 (≈ 1.32 µg/mL) | 6.25 (≈ 2.63 µg/mL) | 3.12 (≈ 1.32 µg/mL) | Ratio (Staphylococcus aureus [10]): 4; Ratio (Bacillus cereus [5]): 2 |
| COC(=O)c1cc2c3ccccc3n(Cc3cccc(Br)c3)c2c(-c2cn(C(C)=O)c3ccccc23)n1 | > 100 | > 100 | > 100 | > 100 | – |
| COC(=O)c1cc2c3ccccc3n(Cc3ccccc3)c2c(-c2cn(C(C)=O)c3ccccc23)n1 | > 100 | > 100 | > 100 | > 100 | – |
| COC(=O)c1cc2c([nH]c3ccccc32)c(-c2cn(C(C)=O)c3ccccc23)n1 | > 100 | > 100 | > 100 | > 100 | – |
| COC(=O)c1cc2c3ccccc3n(Cc3ccc(Cl)cc3)c2c(-c2cn(C(C)=O)c3ccccc23)n1 | > 100 | > 100 | > 100 | > 100 | – |

| Structure (SMILES) | MIC (Ralstonia solanacearum [1]) [µM] | MIC (Staphylococcus aureus [2]) [µM] | MIC (Staphylococcus aureus [3]) [µM] | MIC (Bacillus cereus [4]) [µM] | other results |
| --- | --- | --- | --- | --- | --- |
| COC(=O)c1cc2c3ccccc3n(Cc3ccc(C(F)(F)F)cc3)c2c(-c2cn(C(C)=O)c3ccccc23)n1 | > 100 | > 100 | > 100 | > 100 | – |
| COC(=O)c1cc2c3ccccc3n(Cc3cccc(C)c3)c2c(-c2cn(C(C)=O)c3ccccc23)n1 | > 100 | > 100 | > 100 | > 100 | – |
| COC(=O)c1cc2c3ccccc3n(Cc3ccccc3C(F)(F)F)c2c(-c2cn(C(C)=O)c3ccccc23)n1 | > 100 | > 100 | > 100 | > 100 | – |
| COC(=O)c1cc2c3ccccc3n(Cc3ccc(F)cc3)c2c(-c2cn(C(C)=O)c3ccccc23)n1 | > 100 | > 100 | > 100 | > 100 | – |
| C[C@@H]1O[C@@H]1P(=O)(O)O [PHOSPHOMYCIN DISODIUM] | 50 | 50 | 100 | 25 | – |
| OCc1cc2c3ccccc3n(Cc3ccccc3F)c2c(-c2c[nH]c3ccccc23)n1 | 25 (≈ 10.5 µg/mL) | > 100 | 25 (≈ 10.5 µg/mL) | 50 (≈ 21.1 µg/mL) | – |
| OCc1cc2c3ccccc3n(Cc3ccccc3C(F)(F)F)c2c(-c2c[nH]c3ccccc23)n1 | 50 (≈ 23.6 µg/mL) | 100 (≈ 47.1 µg/mL) | 50 (≈ 23.6 µg/mL) | 50 (≈ 23.6 µg/mL) | – |
| OCc1cc2c3ccccc3n(Cc3cccc(Cl)c3)c2c(-c2c[nH]c3ccccc23)n1 | 50 (≈ 21.9 µg/mL) | > 100 | 25 (≈ 10.9 µg/mL) | 25 (≈ 10.9 µg/mL) | – |
| OCc1cc2c3ccccc3n(Cc3ccc(C(F)(F)F)cc3)c2c(-c2c[nH]c3ccccc23)n1 | 25 (≈ 11.8 µg/mL) | 25 (≈ 11.8 µg/mL) | 25 (≈ 11.8 µg/mL) | 25 (≈ 11.8 µg/mL) | – |
| OCc1cc2c3ccccc3n(Cc3ccccc3)c2c(-c2c[nH]c3ccccc23)n1 | 12.5 (≈ 5.04 µg/mL) | 100 (≈ 40.3 µg/mL) | 12.5 (≈ 5.04 µg/mL) | 12.5 (≈ 5.04 µg/mL) | – |
| OCc1cc2c3ccccc3n(Cc3cccc(Br)c3)c2c(-c2c[nH]c3ccccc23)n1 | 25 (≈ 12.1 µg/mL) | > 100 | 25 (≈ 12.1 µg/mL) | 25 (≈ 12.1 µg/mL) | – |
| COC(=O)c1cc2c3ccccc3n(Cc3ccccc3F)c2c(-c2cn(C(C)=O)c3ccccc23)n1 | > 100 | > 100 | > 100 | > 100 | – |
| COC(=O)c1cc2c3ccccc3n(Cc3ccccc3Br)c2c(-c2cn(C(C)=O)c3ccccc23)n1 | > 100 | > 100 | > 100 | > 100 | – |
| O=C(O)c1cn(C2CC2)c2cc(N3CCNCC3)c(F)cc2c1=O [CIPROFLOXACIN] | 3.12 (≈ 1.04 µg/mL) | 12.5 (≈ 4.14 µg/mL) | 3.12 (≈ 1.04 µg/mL) | 6.25 (≈ 2.07 µg/mL) | – |
| OCc1cc2c3ccccc3n(Cc3ccccc3Cl)c2c(-c2c[nH]c3ccccc23)n1 | 25 (≈ 10.9 µg/mL) | > 100 | 25 (≈ 10.9 µg/mL) | 50 (≈ 21.9 µg/mL) | – |
| COC(=O)c1cc2c3ccccc3n(Cc3ccc(Br)cc3)c2c(-c2cn(C(C)=O)c3ccccc23)n1 | > 100 | > 100 | > 100 | > 100 | – |
| COC(=O)c1cc2c3ccccc3n(Cc3ccccc3Cl)c2c(-c2cn(C(C)=O)c3ccccc23)n1 | > 100 | > 100 | 100 (≈ 50.8 µg/mL) | > 100 | – |
